# Data: ChEMBL document CHEMBL4715736, “Identification of anticancer agents based on the thieno[2,3-b]pyridine and 1H-pyrazole molecular scaffolds” (2016)
# How the values were obtained:
# Type in all cases: functional
# Settings in all cases: read-out: Activity
# SF-268 = assay: Growth inhibition of human SF-268 cells assessed as cell growth at 10 uM incubated for 48 hrs by sulforhodamine B assay relative to control
# Outline: (§1)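 Run by the NCI Developmental Therapeutics Program as part of its 60-line human tumour panel. Each compound tested at a single 10 µM dose. Growth expressed as % relative to untreated control cells (100%).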
# IGROV-1 = assay: Growth inhibition of human IGROV-1 cells assessed as cell growth at 10 uM incubated for 48 hrs by sulforhodamine B assay relative to control
# Outline: (§2)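 Submitted to the NCI Developmental Therapeutics Program for the NCI60 human tumour cell line panel. First screen at a single 10 µM concentration. Read-out is growth relative to untreated control cells set at 100%.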
# UACC-257 = assay: Growth inhibition of human UACC-257 cells assessed as cell growth at 10 uM incubated for 48 hrs by sulforhodamine B assay relative to control; outline: as §1
# UO-31 = assay: Growth inhibition of human UO-31 cells assessed as cell growth at 10 uM incubated for 48 hrs by sulforhodamine B assay relative to control; outline: as §1
# Hs-578T = assay: Growth inhibition of human Hs-578T cells assessed as cell growth at 10 uM incubated for 48 hrs by sulforhodamine B assay relative to control; outline: as §2
# 786-0 = assay: Growth inhibition of human 786-0 cells assessed as cell growth at 10 uM incubated for 48 hrs by sulforhodamine B assay relative to control
# Outline: (§3)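 NCI Developmental Therapeutics Program NCI60 panel. Compounds that were active in the 10 µM one-dose screen went on to dose–response testing. Growth at each concentration is expressed relative to untreated control (100%). GI50 (concentration giving 50% of maximal inhibition of proliferation) and TGI (concentration giving total growth inhibition) were derived from the curves.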
# RXF 393 = assay: Growth inhibition of human RXF 393 cells assessed as cell growth at 10 uM incubated for 48 hrs by sulforhodamine B assay relative to control; outline: as §1
# SW-620 = assay: Growth inhibition of human SW-620 cells assessed as cell growth at 10 uM incubated for 48 hrs by sulforhodamine B assay relative to control; outline: as §1
# HCT-116 = assay: Growth inhibition of human HCT-116 cells assessed as cell growth at 10 uM incubated for 48 hrs by sulforhodamine B assay relative to control; outline: as §2
# ACHN = assay: Growth inhibition of human ACHN cells assessed as cell growth at 10 uM incubated for 48 hrs by sulforhodamine B assay relative to control
# Outline: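 NCI Developmental Therapeutics Program NCI60 human tumour cell line panel, one-dose primary screen with every compound at 10 µM. Growth is expressed as % of untreated control cells (100%).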
# SF-295 = assay: Growth inhibition of human SF-295 cells assessed as cell growth at 10 uM incubated for 48 hrs by sulforhodamine B assay relative to control; outline: as §1
# SK-MEL-5 = assay: Growth inhibition of human SK-MEL-5 cells assessed as cell growth at 10 uM incubated for 48 hrs by sulforhodamine B assay relative to control; outline: as §1
# M14 = assay: Growth inhibition of human M14 cells assessed as cell growth at 10 uM incubated for 48 hrs by sulforhodamine B assay relative to control; outline: as §2
# HOP-62 = assay: Growth inhibition of human HOP-62 cells assessed as cell growth at 10 uM incubated for 48 hrs by sulforhodamine B assay relative to control; outline: as §2
# SF-539 = assay: Growth inhibition of human SF-539 cells assessed as cell growth at 10 uM incubated for 48 hrs by sulforhodamine B assay relative to control; outline: as §1
# COLO 205 = assay: Growth inhibition of human COLO 205 cells assessed as cell growth at 10 uM incubated for 48 hrs by sulforhodamine B assay relative to control; outline: as §3
# NCI-H460 = assay: Growth inhibition of human NCI-H460 cells assessed as cell growth at 10 uM incubated for 48 hrs by sulforhodamine B assay relative to control; outline: as §2
# NCI-H226 = assay: Growth inhibition of human NCI-H226 cells assessed as cell growth at 10 uM incubated for 48 hrs by sulforhodamine B assay relative to control; outline: as §2
# PC-3 = assay: Growth inhibition of human PC-3 cells assessed as cell growth at 10 uM incubated for 48 hrs by sulforhodamine B assay relative to control; outline: as §1
# K562 = assay: Growth inhibition of human K562 cells assessed as cell growth at 10 uM incubated for 48 hrs by sulforhodamine B assay relative to control; outline: as §2
# MDA-MB-435 = assay: Growth inhibition of human MDA-MB-435 cells assessed as cell growth at 10 uM incubated for 48 hrs by sulforhodamine B assay relative to control; outline: as §2
# MOLT-4 = assay: Growth inhibition of human MOLT-4 cells assessed as cell growth at 10 uM incubated for 48 hrs by sulforhodamine B assay relative to control; outline: as §2
# A549 = assay: Growth inhibition of human A549/ATCC cells assessed as cell growth at 10 uM incubated for 48 hrs by sulforhodamine B assay relative to control; outline: as §3
# HL-60(TB) = assay: Growth inhibition of human HL-60(TB) cells assessed as cell growth at 10 uM incubated for 48 hrs by sulforhodamine B assay relative to control
# Outline: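 Screened by the NCI Developmental Therapeutics Program on its panel of 60 human tumour cell lines. Compounds were first tested at a single 10 µM dose, and compounds active there went to dose-response curves. Growth is expressed relative to untreated control (100%). GI50 (50% of maximal proliferation inhibition) and TGI (total growth inhibition) were derived from the dose-response data.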
# Malme-3M = assay: Growth inhibition of human Malme-3M cells assessed as cell growth at 10 uM incubated for 48 hrs by sulforhodamine B assay relative to control; outline: as §2
# OVCAR-5 = assay: Growth inhibition of human OVCAR-5 cells assessed as cell growth at 10 uM incubated for 48 hrs by sulforhodamine B assay relative to control; outline: as §1
# SNB-75 = assay: Growth inhibition of human SNB-75 cells assessed as cell growth at 10 uM incubated for 48 hrs by sulforhodamine B assay relative to control; outline: as §1
# MDA-MB-231 = assay: Growth inhibition of human MDA-MB-231 cells assessed as cell growth at 10 uM incubated for 48 hrs by sulforhodamine B assay relative to control; outline: as §2
# HCT-15 = assay: Growth inhibition of human HCT-15 cells assessed as cell growth at 10 uM incubated for 48 hrs by sulforhodamine B assay relative to control; outline: as §2
# OVCAR-4 = assay: Growth inhibition of human OVCAR-4 cells assessed as cell growth at 10 uM incubated for 48 hrs by sulforhodamine B assay relative to control; outline: as §1
# DU-145 = assay: Growth inhibition of human DU-145 cells assessed as cell growth at 10 uM incubated for 48 hrs by sulforhodamine B assay relative to control; outline: as §3
# SNB-19 = assay: Growth inhibition of human SNB-19 cells assessed as cell growth at 10 uM incubated for 48 hrs by sulforhodamine B assay relative to control; outline: as §1
# OVCAR-3 = assay: Growth inhibition of human OVCAR-3 cells assessed as cell growth at 10 uM incubated for 48 hrs by sulforhodamine B assay relative to control; outline: as §1
Structure (SMILES),growth at 10 µM (SF-268) [%],growth at 10 µM (IGROV-1) [%],growth at 10 µM (UACC-257) [%],growth at 10 µM (UO-31) [%],growth at 10 µM (Hs-578T) [%],growth at 10 µM (786-0) [%],growth at 10 µM (RXF 393) [%],growth at 10 µM (SW-620) [%],growth at 10 µM (HCT-116) [%],growth at 10 µM (ACHN) [%],growth at 10 µM (SF-295) [%],growth at 10 µM (SK-MEL-5) [%],growth at 10 µM (M14) [%],growth at 10 µM (HOP-62) [%],growth at 10 µM (SF-539) [%],growth at 10 µM (NCI-H460) [%],growth at 10 µM (NCI-H226) [%],growth at 10 µM (PC-3) [%],growth at 10 µM (K562) [%],growth at 10 µM (MDA-MB-435) [%],further results
O=S(=O)(c1ccccc1)n1ccc(-c2ccc3c(c2)CCO3)n1,92.8,75.7,79.9,51,102,90.3,82.9,93.7,89.1,78.4,83.3,70.2,101,98.8,86.7,87.3,64.6,84.2,56,104,growth at 10 µM (COLO 205): 96.9%; growth at 10 µM (MOLT-4): 85.6%; growth at 10 µM (A549): 78.8%; growth at 10 µM (HL-60(TB)): 109%; growth at 10 µM (Malme-3M): 94%; growth at 10 µM (OVCAR-5): 103%; growth at 10 µM (SNB-75): 76.2%; growth at 10 µM (MDA-MB-231): 82.9%; growth at 10 µM (HCT-15): 92.8%; growth at 10 µM (OVCAR-4): 70.1%; growth at 10 µM (DU-145): 95%; growth at 10 µM (SNB-19): 83.4%
Nc1c(C(=O)Nc2ccccc2)sc2nc3c(cc12)CN(Cc1ccccc1)CC3,38,74,67,41,-11,54,12,63,51,37,36,49,64,26,9,44,31,70,48,34,growth at 10 µM (OVCAR-3): 52%; growth at 10 µM (COLO 205): 66%; growth at 10 µM (MOLT-4): 81%; growth at 10 µM (A549): 55%; growth at 10 µM (Malme-3M): 23%; growth at 10 µM (OVCAR-5): 70%; growth at 10 µM (SNB-75): -54%; growth at 10 µM (MDA-MB-231): 37%; growth at 10 µM (HCT-15): 66%; growth at 10 µM (OVCAR-4): 11%; growth at 10 µM (DU-145): 57%; growth at 10 µM (SNB-19): 59%
COc1cccc(NC(=O)c2sc3nc4c(cc3c2N)CN(Cc2ccccc2)CC4)c1,18,67,44,24,5,22,6,30,23,14,21,35,56,-17,-18,24,41,54,16,3,growth at 10 µM (OVCAR-3): 46%; growth at 10 µM (COLO 205): 44%; growth at 10 µM (MOLT-4): 69%; growth at 10 µM (A549): 22%; growth at 10 µM (Malme-3M): 12%; growth at 10 µM (OVCAR-5): 71%; growth at 10 µM (SNB-75): -38%; growth at 10 µM (MDA-MB-231): 54%; growth at 10 µM (HCT-15): 30%; growth at 10 µM (OVCAR-4): 13%; growth at 10 µM (DU-145): 32%; growth at 10 µM (SNB-19): 35%
Cc1cc(C)c(NC(=O)c2sc3nc4c(cc3c2N)CN(Cc2ccccc2)CC4)c(C)c1,42,42,44,37,15,23,5,13,16,40,8,3,17,46,-11,7,36,25,13,-11,growth at 10 µM (OVCAR-3): 5%; growth at 10 µM (MOLT-4): 21%; growth at 10 µM (A549): 25%; growth at 10 µM (Malme-3M): 28%; growth at 10 µM (OVCAR-5): 54%; growth at 10 µM (MDA-MB-231): 38%; growth at 10 µM (HCT-15): 12%; growth at 10 µM (OVCAR-4): 44%; growth at 10 µM (DU-145): -12%; growth at 10 µM (SNB-19): 44%
CCOc1ccc(-c2cc(N)n(S(=O)(=O)c3ccc(OC)cc3)n2)cc1,109,96.6,86.6,91.2,99.7,108,95.9,110,96,102,115,97.5,120,122,98.4,98.8,97.7,88.6,105,101,growth at 10 µM (COLO 205): 116%; growth at 10 µM (MOLT-4): 85.2%; growth at 10 µM (A549): 92.5%; growth at 10 µM (HL-60(TB)): 126%; growth at 10 µM (Malme-3M): 114%; growth at 10 µM (OVCAR-5): 107%; growth at 10 µM (SNB-75): 89.9%; growth at 10 µM (MDA-MB-231): 92.4%; growth at 10 µM (HCT-15): 98.7%; growth at 10 µM (OVCAR-4): 103%; growth at 10 µM (DU-145): 110%; growth at 10 µM (SNB-19): 96.3%
Cc1ccc(S(=O)(=O)n2ccc(-c3ccc(OCCCF)cc3)n2)cc1,103,92.5,80,66.4,109,89.6,91.8,103,86.1,97.4,83.7,73.5,94.7,108,95.2,89.6,77.6,73.5,55.4,91.3,growth at 10 µM (COLO 205): 101%; growth at 10 µM (MOLT-4): 73.2%; growth at 10 µM (A549): 78.8%; growth at 10 µM (HL-60(TB)): 107%; growth at 10 µM (Malme-3M): 101%; growth at 10 µM (OVCAR-5): 110%; growth at 10 µM (SNB-75): 78.3%; growth at 10 µM (MDA-MB-231): 93.9%; growth at 10 µM (HCT-15): 93.5%; growth at 10 µM (OVCAR-4): 73.2%; growth at 10 µM (DU-145): 99.3%; growth at 10 µM (SNB-19): 91.7%
